In brackets after ≈: the same amount, converted by molar mass. Activity calls are given as the source filed them. The rule behind the calls is not given here.
Legend:
Saccharomyces cerevisiae [1] = assay: Antifungal activity against Saccharomyces cerevisiae ATCC 9763 assessed as decrease in fungal cell growth at 0.78 to 12.5 mg/L incubated for 24 hrs by CLSI broth dilution method; type: functional; details: ATCC 9763, 24 h
How it was run: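 Yeast strain subcultured on Sabouraud dextrose agar for 24–48 h at 30 °C before testing. Compounds dissolved in DMSO.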

Candida parapsilosis [2] = assay: Antifungal activity against Candida parapsilosis ATCC 22019 assessed as diameter of zone inhibition incubated for 24 hrs by CLSI disc diffusion method; type: functional
How it was run: (§1)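 Yeast disc diffusion on Mueller-Hinton agar supplemented with 2% glucose and 0.5 mg/L methylene blue. Compounds in DMSO. Yeasts subcultured on Sabouraud dextrose agar before testing. Zones read after 35 °C, 24 h.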

Acinetobacter baumannii [3] = assay: Antibacterial activity against Acinetobacter baumannii ATCC 19606 assessed as fold reduction of MIC in presence of efflux pump inhibitor PAbetaN incubated for 18 hrs by broth microdilution method; type: functional
How it was run: (§2)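 MICs determined with and without PAβN at 50 mg/L in Mueller-Hinton broth containing 1 mM MgSO₄. 2-fold serial dilutions per CLSI. Fold change taken from the paired MICs after 35 °C, 18 h.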

Klebsiella pneumoniae [4] = details: ATCC 13883
Enterobacter cloacae [5] = assay: Antibacterial activity against Enterobacter cloacae DSM 6234 measured after 18 hrs by CLSI broth dilution method; type: functional; details: DSM 6234, 18 h
How it was run: (§3)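 Broth MIC in Mueller-Hinton II broth following CLSI, compounds dissolved in DMSO. Strains subcultured twice on tryptic soy agar before testing. Growth read after 35 °C, 18 h.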

[6] = system: Bordetella bronchiseptica; assay: Antibacterial activity against Bordetella bronchiseptica ATCC 4617 assessed as diameter of zone inhibition measured after 18 hrs by CLSI disc diffusion method; type: functional
How it was run: (§4)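 Disc diffusion on Mueller-Hinton II agar. Compounds dissolved in DMSO. Strains stored at -80 °C and subcultured twice on tryptic soy agar before testing. Inhibition zones read after 35 °C, 18 h.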

Candida parapsilosis [7] = assay: Antifungal activity against Candida parapsilosis ATCC 22019 assessed as decrease in fungal cell growth at 0.78 to 12.5 mg/L incubated for 24 hrs by CLSI broth dilution method; type: functional; details: Lodderomyces parapsilosis, ATCC 22019, 24 h
How it was run: (§5)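 Yeast broth dilution in RPMI 1640 with 2% glucose, compounds in DMSO. Yeasts pre-grown on Sabouraud dextrose agar. Growth read after 35 °C, 24 h.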

Saccharomyces cerevisiae [8] = assay: Antifungal activity against Saccharomyces cerevisiae ATCC 9763 diameter of zone inhibition incubated for 24 hrs by CLSI disc diffusion method; type: functional
How it was run: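 Disc-diffusion run on Mueller-Hinton II agar with 2% glucose and 0.5 mg/L methylene blue, using compounds in DMSO. Yeast was precultured on Sabouraud dextrose agar (24–48 h, 30 °C). Zones read after 24 h at 35 °C.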

Burkholderia cepacia = assay: Antibacterial activity against Burkholderia cepacia ATCC 25416 assessed as diameter of zone inhibition measured after 18 hrs by CLSI disc diffusion method; type: functional; how it was run: as §4
Pichia kudriavzevii [9] = assay: Antifungal activity against Candida krusei ATCC 6258 assessed as diameter of zone inhibition incubated for 24 hrs by CLSI disc diffusion method; type: functional; how it was run: as §1
Serratia marcescens [10] = details: ATCC 13880
Staphylococcus aureus [11] = assay: Antibacterial activity against Staphylococcus aureus ATCC 6538P measured after 18 hrs by CLSI broth dilution method; type: functional; how it was run: as §3
Pseudomonas aeruginosa = assay: Antibacterial activity against Pseudomonas aeruginosa ATCC 27853 assessed as diameter of zone inhibition measured after 18 hrs by CLSI disc diffusion method; type: functional, organism-based; how it was run: as §4
[12] = system: Bordetella bronchiseptica; assay: Antibacterial activity against Bordetella bronchiseptica ATCC 4617 measured after 18 hrs by CLSI broth dilution method; type: functional; details: ATCC 4617, 18 h; how it was run: as §3
Pichia kudriavzevii [13] = assay: Antifungal activity against Candida krusei ATCC 6258 assessed as decrease in fungal cell growth at 0.78 to 12.5 mg/L incubated for 24 hrs by CLSI broth dilution method; type: functional; details: ATCC 6258, 24 h; how it was run: as §5
Enterococcus faecalis [14] = assay: Antibacterial activity against Enterococcus faecalis ATCC 29212 measured after 18 hrs by CLSI broth dilution method; type: functional; details: ATCC 29212, 18 h; how it was run: as §3
[15] = system: Staphylococcus epidermidis; assay: Antibacterial activity against Staphylococcus epidermidis ATCC 12228 assessed as diameter of zone inhibition measured after 18 hrs by CLSI disc diffusion method; type: functional; how it was run: as §4
Escherichia coli = assay: Antibacterial activity against Escherichia coli ATCC 25922 measured after 18 hrs by CLSI broth dilution method; type: functional; details: ATCC 25922, 18 h; how it was run: as §3
Candida tropicalis [16] = assay: Antifungal activity against Candida tropicalis IBA 171 assessed as diameter of zone inhibition incubated for 24 hrs by CLSI disc diffusion method; type: functional; how it was run: as §1
Candida tropicalis [17] = assay: Antifungal activity against Candida tropicalis IBA 171 assessed as decrease in fungal cell growth at 0.78 to 12.5 mg/L incubated for 24 hrs by CLSI broth dilution method; type: functional; details: IBA 171, 24 h; how it was run: as §5
[18] = system: Staphylococcus epidermidis; assay: Antibacterial activity against Staphylococcus epidermidis ATCC 12228 measured after 18 hrs by CLSI broth dilution method; type: functional; details: ATCC 12228, 18 h; how it was run: as §3
Enterococcus faecalis [19] = assay: Antibacterial activity against Enterococcus faecalis ATCC 29212 assessed as diameter of zone inhibition measured after 18 hrs by CLSI disc diffusion method; type: functional; how it was run: as §4
Serratia marcescens [20] = assay: Antibacterial activity against Serratia marcescens ATCC 13880 assessed as fold reduction of MIC in presence of efflux pump inhibitor PAbetaN incubated for 18 hrs by broth microdilution method; type: functional; how it was run: as §2
Enterobacter cloacae [21] = assay: Antibacterial activity against Enterobacter cloacae DSM 6234 assessed as diameter of zone inhibition measured after 18 hrs by CLSI disc diffusion method; type: functional; how it was run: as §4
[22] = Dissociation constant, pKa1 of compound in 0.1 M NaOH by potentiometric analysis; type: physicochemical
Acinetobacter baumannii [23] = assay: Antibacterial activity against Acinetobacter baumannii ATCC 19606 measured after 18 hrs by CLSI broth dilution method; type: functional; details: ATCC 19606, 18 h; how it was run: as §3
[24] = system: Stenotrophomonas maltophilia; assay: Antibacterial activity against Stenotrophomonas maltophilia ATCC 13637 assessed as diameter of zone inhibition measured after 18 hrs by CLSI disc diffusion method; type: functional; how it was run: as §4
Proteus mirabilis [25] = assay: Antibacterial activity against Proteus mirabilis ATCC 12453 assessed as diameter of zone inhibition measured after 18 hrs by CLSI disc diffusion method; type: functional; how it was run: as §4
Klebsiella pneumoniae [26] = assay: Antibacterial activity against Klebsiella pneumoniae ATCC 13883 measured after 18 hrs by CLSI broth dilution method; type: functional; details: ATCC 13883, 18 h; how it was run: as §3
Candida albicans [27] = assay: Antifungal activity against Candida albicans ATCC 90028 assessed as decrease in fungal cell growth at 0.78 to 12.5 mg/L incubated for 24 hrs by CLSI broth dilution method; type: functional; details: ATCC 90028, 24 h; how it was run: as §5
Candida albicans [28] = assay: Antifungal activity against Candida albicans ATCC 90028 assessed as diameter of zone inhibition incubated for 24 hrs by CLSI disc diffusion method; type: functional; how it was run: as §1
Staphylococcus aureus [29] = assay: Antibacterial activity against Staphylococcus aureus ATCC 6538P assessed as diameter of zone inhibition measured after 18 hrs by CLSI disc diffusion method; type: functional; how it was run: as §4
Proteus mirabilis [30] = assay: Antibacterial activity against Proteus mirabilis ATCC 12453 measured after 18 hrs by CLSI broth dilution method; type: functional; details: ATCC 12453, 18 h; how it was run: as §3

| SMILES | MIC (Saccharomyces cerevisiae [1]) [µg/mL] | diameter of the inhibition zone (DIZ) (Candida parapsilosis [2]) | fold change (FC) (Acinetobacter baumannii [3]) | DIZ (Klebsiella pneumoniae [4]) | MIC (Enterobacter cloacae [5]) [µg/mL] | diameter of the inhibition zone (DIZ) [6] | MIC (Candida parapsilosis [7]) [µg/mL] | diameter of the inhibition zone (DIZ) (Saccharomyces cerevisiae [8]) | diameter of the inhibition zone (DIZ) (Burkholderia cepacia) | diameter of the inhibition zone (DIZ) (Pichia kudriavzevii [9]) | DIZ (Serratia marcescens [10]) | MIC (Staphylococcus aureus [11]) [µg/mL] | diameter of the inhibition zone (DIZ) (Pseudomonas aeruginosa) | MIC [12] [µg/mL] | MIC (Pichia kudriavzevii [13]) [µg/mL] | MIC (Enterococcus faecalis [14]) [µg/mL] | diameter of the inhibition zone (DIZ) [15] [mm] | MIC (Escherichia coli) [µg/mL] | diameter of the inhibition zone (DIZ) (Candida tropicalis [16]) | MIC (Candida tropicalis [17]) [µg/mL] | further results |
| --- | --- | --- | --- | --- | --- | --- | --- | --- | --- | --- | --- | --- | --- | --- | --- | --- | --- | --- | --- | --- | --- |
| C[Si]1(C)OB(O)c2cc(F)c(F)cc21 | 3.12 (≈ 14.6 µM) | 18 mm | 8 | inactive | > 400 | inactive | 100 (≈ 467 µM) | 57 mm | inactive | 17 mm | inactive | 50 (≈ 234 µM) | inactive | 400 (≈ 1870 µM) | 50 (≈ 234 µM) | 400 (≈ 1870 µM) | 28 | > 400 | 13 mm | 0.78 (≈ 3.64 µM) | MIC [18]: 50 µg/mL (≈ 234 µM); diameter of the inhibition zone (DIZ) (Enterococcus faecalis [19]): inactive; fold change (FC) (Serratia marcescens [20]): 4; diameter of the inhibition zone (DIZ) (Enterobacter cloacae [21]): inactive; pKa [22]: 6.8; MIC (Acinetobacter baumannii [23]): > 400 µg/mL; diameter of the inhibition zone (DIZ) [24]: 14 mm; diameter of the inhibition zone (DIZ) (Proteus mirabilis [25]): inactive; MIC (Klebsiella pneumoniae [26]): > 400 µg/mL; MIC (Candida albicans [27]): 50 µg/mL (≈ 234 µM); diameter of the inhibition zone (DIZ) (Candida albicans [28]): 16 mm; diameter of the inhibition zone (DIZ) (Staphylococcus aureus [29]): 34 mm; MIC (Proteus mirabilis [30]): 400 µg/mL (≈ 1870 µM) |
| C[Si]1(C)OB(O)c2cccc(B(O)O)c21 | 50 (≈ 225 µM) | inactive | 2 | inactive | > 400 | inactive | 400 (≈ 1800 µM) | inactive | inactive | inactive | inactive | 400 (≈ 1800 µM) | inactive | > 400 | 50 (≈ 225 µM) | > 400 | 22 | > 400 | inactive | 400 (≈ 1800 µM) | MIC [18]: 200 µg/mL (≈ 901 µM); diameter of the inhibition zone (DIZ) (Enterococcus faecalis [19]): inactive; fold change (FC) (Serratia marcescens [20]): 2; diameter of the inhibition zone (DIZ) (Enterobacter cloacae [21]): inactive; pKa [22]: 7.4; MIC (Acinetobacter baumannii [23]): 400 µg/mL (≈ 1800 µM); diameter of the inhibition zone (DIZ) [24]: 12 mm; diameter of the inhibition zone (DIZ) (Proteus mirabilis [25]): inactive; MIC (Klebsiella pneumoniae [26]): > 400 µg/mL; MIC (Candida albicans [27]): > 400 µg/mL; diameter of the inhibition zone (DIZ) (Candida albicans [28]): inactive; diameter of the inhibition zone (DIZ) (Staphylococcus aureus [29]): 11 mm; MIC (Proteus mirabilis [30]): > 400 µg/mL |
| C[Si]1(C)OB(O)c2ccc(F)c(F)c21 | 12.5 (≈ 58.4 µM) | 11 mm | 4 | inactive | > 400 | inactive | 12.5 (≈ 58.4 µM) | 30 mm | inactive | 17 mm | inactive | 25 (≈ 117 µM) | inactive | > 400 | 100 (≈ 467 µM) | 100 (≈ 467 µM) | 33 | > 400 | 12 mm | 6.25 (≈ 29.2 µM) | MIC [18]: 50 µg/mL (≈ 234 µM); diameter of the inhibition zone (DIZ) (Enterococcus faecalis [19]): inactive; fold change (FC) (Serratia marcescens [20]): 8; diameter of the inhibition zone (DIZ) (Enterobacter cloacae [21]): inactive; pKa [22]: 6.1; MIC (Acinetobacter baumannii [23]): 200 µg/mL (≈ 934 µM); diameter of the inhibition zone (DIZ) [24]: 13 mm; diameter of the inhibition zone (DIZ) (Proteus mirabilis [25]): 12 mm; MIC (Klebsiella pneumoniae [26]): > 400 µg/mL; MIC (Candida albicans [27]): 100 µg/mL (≈ 467 µM); diameter of the inhibition zone (DIZ) (Candida albicans [28]): 15 mm; diameter of the inhibition zone (DIZ) (Staphylococcus aureus [29]): 32 mm; MIC (Proteus mirabilis [30]): > 400 µg/mL |

— ChEMBL document CHEMBL4346672, “Antimicrobial and KPC/AmpC inhibitory activity of functionalized benzosiloxaboroles” (Eur J Med Chem, 2019)
